Measurements as given in ChEMBL document CHEMBL1151773, “Synthesis and biological evaluation of amide derivatives of (5,6-dimethoxy-2,3-dihydro-1H-inden-1-yl)acetic acid as anti-inflammatory agents with reduced gastrointestinal ulcerogenecity” (Eur J Med Chem, 2008).

Key:
Rattus norvegicus [1] = test: Antiinflammatory activity in […] 50 mg/kg, ip pretreated Wistar rat assessed as inhibition carrageenan-induced hind paw edema volume at 100 mg/kg, po administered 60 mins before carrageenan challenge measured after 2 hrs; assay type: functional
Summary of the method: (§1)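 Rats pretreated with SKF-525A 50 mg/kg i.p.; 1 h later oral dose at 100 mg/kg. 1 h after dosing, 0.1 ml of 1% carrageenan given subplantar into the right hind paw.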

Rattus norvegicus [2] = test: Antiinflammatory activity in Wistar rat assessed as inhibition of carrageenan-induced hind paw edema volume at 100 mg/kg, po administered 60 mins before carrageenan challenge after 3 hrs relative to control; assay type: functional
Rattus norvegicus [3] = test: Antiinflammatory activity in Wistar rat assessed as inhibition of carrageenan-induced hind paw edema volume at 100 mg/kg, po administered 60 mins before carrageenan challenge after 4 hrs relative to control; assay type: functional
Rattus norvegicus [4] = test: Antiinflammatory activity in Wistar rat assessed as inhibition of carrageenan-induced hind paw edema volume at 100 mg/kg, po administered 60 mins before carrageenan challenge after 6 hrs relative to control; assay type: functional
Rattus norvegicus [5] = test: Antiinflammatory activity in Wistar rat assessed as inhibition of carrageenan-induced hind paw edema volume at 100 mg/kg, po administered 60 mins before carrageenan challenge after 1 hr relative to control; assay type: functional
Rattus norvegicus [6] = test: Antipyretic activity in Wistar rat assessed as change in LPS-induced rectal temperature at 100 mg/kg, po administered 30 mins before LPS challenge after 1 hr; assay type: functional
Summary of the method: (§2)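 Adult female Wistar rats, 170±20 g, fasted 24 h, dosed orally at 09:00; 30 min later E. coli 0111:B4 phenol-extracted LPS in apyrogenic saline given i.p. Rectal temperature by telethermometer probe just before and 1–7 h hourly after LPS; temperature index calculated from these readings. n = 6.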

Rattus norvegicus [7] = test: Antiarthritic activity in Albino rat assessed as inhibition of Freund's complete adjuvant-induced paw volume at 100 mg/kg, po administered for 14 days daily once starting a day before adjuvant challenge measured on day 3; assay type: functional
Summary of the method: (§3)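 Female albino rats, 160±10 g, six per group, dosed orally once daily for 14 days starting the day before 0.1 ml Freund's complete adjuvant into the right hind paw subplantar surface. Both hind paw volumes, measured up to a mark at the lateral malleolus, taken before and daily after adjuvant.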

Rattus norvegicus [8] = test: Antiinflammatory activity in […] 50 mg/kg, ip pretreated Wistar rat assessed as inhibition of carrageenan-induced hind paw edema volume at 100 mg/kg, po administered 60 mins before carrageenan challenge measured after 24 hrs; assay type: functional; summary of the method: as §1
Rattus norvegicus [9] = test: Antiinflammatory activity in […] 50 mg/kg, ip pretreated Wistar rat assessed as inhibition of carrageenan-induced hind paw edema volume at 100 mg/kg, po administered 60 mins before carrageenan challenge measured after 3 hrs; assay type: functional; summary of the method: as §1
Rattus norvegicus [10] = test: Antipyretic activity in Wistar rat assessed as change in LPS-induced rectal temperature at 100 mg/kg, po administered 30 mins before LPS challenge after 2 hrs; assay type: functional; summary of the method: as §2
Rattus norvegicus [11] = test: Antiinflammatory activity in […] 50 mg/kg, ip pretreated Wistar rat assessed as inhibition carrageenan-induced hind paw edema volume at 100 mg/kg, po administered 60 mins before carrageenan challenge measured after 1 hr; assay type: functional; summary of the method: as §1
Rattus norvegicus [12] = test: Antipyretic activity in Wistar rat assessed as change in LPS-induced rectal temperature at 100 mg/kg, po administered 30 mins before LPS challenge after 6 hrs; assay type: functional; summary of the method: as §2
Mus musculus = test: Analgesic activity in Swiss albino mouse assessed as inhibition of acetic acid-induced writhing at 100 mg/kg, po administered 60 mins before acetic acid challenge after 5 to 15 mins relative to control; assay type: functional
Summary of the method: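 Female Swiss albino mice, 20±5 g, fasted overnight with free water access, dosed orally; 1 h later injected i.p. with 1% v/v acetic acid at 0.1 ml/10 g. Writhes (full hind-limb extension) counted for 15 min, starting 5 min after injection; only animals giving 20 or more writhes used. % inhibition = 100(1−Wt/Wc) vs control group mean; six animals per group.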

Rattus norvegicus [13] = test: Antiarthritic activity in Albino rat assessed as inhibition of Freund's complete adjuvant-induced paw volume at 100 mg/kg, po administered for 14 days daily once starting a day before adjuvant challenge measured on day 13; assay type: functional; summary of the method: as §3
Rattus norvegicus [14] = test: Toxicity in Wistar rat assessed as mortality at up to 1000 mg/kg, po after 24 hrs; assay type: organism-based; set-up: dose 1000 mg/kg, route oral; conditions: in vivo
Rattus norvegicus [15] = test: Gastrointestinal toxicity in Wistar rat assessed as ulcer index at 100 mg/kg, po after 14 days; assay type: organism-based; set-up: dose 100 mg/kg, route oral; conditions: in vivo, 336 h
Summary of the method: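 Gastric mucosa examined for ulceration at post-mortem of female albino rats sacrificed at the end of the 14-day once-daily oral dosing in the Freund's adjuvant arthritis study; ulcer index scored per animal. Mean ± SEM, n = 6.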

Rattus norvegicus [16] = test: Antiinflammatory activity in […] 50 mg/kg, ip pretreated Wistar rat assessed as inhibition of carrageenan-induced hind paw edema volume at 100 mg/kg, po administered 60 mins before carrageenan challenge measured after 6 hrs; assay type: functional; summary of the method: as §1
Rattus norvegicus [17] = test: Antipyretic activity in Wistar rat assessed as change in LPS-induced rectal temperature at 100 mg/kg, po administered 30 mins before LPS challenge after 7 hrs; assay type: functional; summary of the method: as §2
Rattus norvegicus [18] = test: Antiinflammatory activity in Wistar rat assessed as inhibition of carrageenan-induced hind paw edema volume at 100 mg/kg, po administered 60 mins before carrageenan challenge after 24 hrs relative to control; assay type: functional
Rattus norvegicus [19] = test: Antiarthritic activity in Albino rat assessed as inhibition of Freund's complete adjuvant-induced paw volume at 100 mg/kg, po administered for 14 days daily once starting a day before adjuvant challenge measured on day 8; assay type: functional; summary of the method: as §3
Rattus norvegicus [20] = test: Antipyretic activity in Wistar rat assessed as change in LPS-induced rectal temperature at 100 mg/kg, po administered 30 mins before LPS challenge after 5 hrs; assay type: functional; summary of the method: as §2
Rattus norvegicus [21] = test: Antiinflammatory activity in […] 50 mg/kg, ip pretreated Wistar rat assessed as inhibition of carrageenan-induced hind paw edema volume at 100 mg/kg, po administered 60 mins before carrageenan challenge measured after 4 hrs; assay type: functional; summary of the method: as §1
Rattus norvegicus [22] = test: Antiarthritic activity in Freund's complete adjuvant challenged Albino rat model assessed as change in body weight at 100 mg/kg, po administered for 14 days daily once starting a day before adjuvant challenge; assay type: functional; conditions: 336 h, read-out: INH
Rattus norvegicus [23] = test: Antipyretic activity in Wistar rat assessed as change in LPS-induced rectal temperature at 100 mg/kg, po administered 30 mins before LPS challenge after 3 hrs; assay type: functional; summary of the method: as §2
Rattus norvegicus [24] = test: Antiinflammatory activity in po dosed Wistar rat assessed as inhibition of carrageenan-induced hind paw edema volume administered 60 mins before carrageenan challenge; assay type: functional
Rattus norvegicus [25] = test: Antipyretic activity in Wistar rat assessed as change in LPS-induced rectal temperature at 100 mg/kg, po administered 30 mins before LPS challenge after 4 hrs; assay type: functional; summary of the method: as §2
Rattus norvegicus [26] = test: Antiinflammatory activity in Wistar rat assessed as inhibition of carrageenan-induced hind paw edema volume at 100 mg/kg, po administered 60 mins before carrageenan challenge after 2 hrs relative to control; assay type: functional
Rattus norvegicus [27] = test: Gastrointestinal toxicity in Wistar rat assessed as ulcer index at 100 mg/kg, po after 6 hrs; assay type: organism-based; set-up: dose 100 mg/kg, route oral; conditions: in vivo
Summary of the method: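 Female Wistar rats, 175±25 g, fasted 24 h, dosed orally once; sacrificed 6 h later by cervical dislocation. Stomach opened along greater curvature, saline-washed, mucosa inspected with a hand lens. Lesions graded I (edema/hyperemia/petechiae), II (hemorrhagic lesions with small erosions), III (deep ulcers); UI = nI + 2nII + 3nIII. Mean ± SEM, n = 6.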

CCCCCCNC(=O)CC1CCc2cc(OC)c(OC)cc21 (stereo not drawn)
inhibition (INH) (Rattus norvegicus [1]): 36.58% | inhibition in vivo at 100 mg/kg (Rattus norvegicus [2]): 40.6% | inhibition in vivo at 100 mg/kg (Rattus norvegicus [3]): 39.1% | inhibition in vivo at 100 mg/kg (Rattus norvegicus [4]): 39.8% | inhibition in vivo at 100 mg/kg (Rattus norvegicus [5]): 46.9% | Activity (Rattus norvegicus [6]): -0.56 °C | inhibition in vivo at 100 mg/kg (Rattus norvegicus [7]): 31.2% | inhibition (INH) (Rattus norvegicus [8]): 45.45% | inhibition (INH) (Rattus norvegicus [9]): 43.08% | Activity (Rattus norvegicus [10]): -0.94 °C | inhibition (INH) (Rattus norvegicus [11]): 52.38% | Activity (Rattus norvegicus [12]): 0.53 °C | inhibition in vivo at 100 mg/kg (Mus musculus): 82.2% | inhibition in vivo at 100 mg/kg (Rattus norvegicus [13]): 39.4% | Activity (Rattus norvegicus [14]): Non-toxic | UI (Rattus norvegicus [15]): 0 | inhibition (INH) (Rattus norvegicus [16]): 40.42% | Activity (Rattus norvegicus [17]): 0.54 °C | inhibition in vivo at 100 mg/kg (Rattus norvegicus [18]): 43.3% | inhibition in vivo at 100 mg/kg (Rattus norvegicus [19]): 28.8% | Activity (Rattus norvegicus [20]): 0.38 °C | inhibition (INH) (Rattus norvegicus [21]): 38.6% | inhibition in vivo at 100 mg/kg (Rattus norvegicus [22]): 7.64 g | Activity (Rattus norvegicus [23]): -0.23 °C | ED30 (Rattus norvegicus [24]): 24 mg/kg | Activity (Rattus norvegicus [25]): 0.11 °C | inhibition in vivo at 100 mg/kg (Rattus norvegicus [26]): 31% | UI (Rattus norvegicus [27]): 0
